The term IC50 denotes the concentration at which inhibition is half-maximal. A lower IC50 goes with greater potency.

Experimental findings from BindingDB's records for doi:10.1021/jm991078x (Insituto De Qu?mica M?dica (Csic), 1999) are described below.

Experiment [1] has as its target T1, Gastrin/cholecystokinin type B receptor (Rattus norvegicus, UniProt P30553).
T1 sequence (P30553 whole entry): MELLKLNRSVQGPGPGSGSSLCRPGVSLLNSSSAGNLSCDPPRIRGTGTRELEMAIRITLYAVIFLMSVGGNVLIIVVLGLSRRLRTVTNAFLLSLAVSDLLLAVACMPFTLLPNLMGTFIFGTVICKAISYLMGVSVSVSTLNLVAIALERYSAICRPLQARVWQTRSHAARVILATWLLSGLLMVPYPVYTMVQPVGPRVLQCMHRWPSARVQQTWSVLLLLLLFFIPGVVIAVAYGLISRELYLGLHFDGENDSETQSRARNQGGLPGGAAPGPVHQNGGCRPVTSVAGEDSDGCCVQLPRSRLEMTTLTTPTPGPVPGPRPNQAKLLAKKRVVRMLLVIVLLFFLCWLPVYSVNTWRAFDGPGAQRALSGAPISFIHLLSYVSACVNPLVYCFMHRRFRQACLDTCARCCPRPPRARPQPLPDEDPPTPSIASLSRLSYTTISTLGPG
In words: Binding affinity by competitive inhibition of the radioligand [3H]pCCK-8 at Cholecystokinin type B receptor from rat cerebral cortex membrane.

In experiment [2] the target is T2, Cholecystokinin receptor type A (Rattus norvegicus, UniProt P30551).
T2 sequence (P30551 whole entry): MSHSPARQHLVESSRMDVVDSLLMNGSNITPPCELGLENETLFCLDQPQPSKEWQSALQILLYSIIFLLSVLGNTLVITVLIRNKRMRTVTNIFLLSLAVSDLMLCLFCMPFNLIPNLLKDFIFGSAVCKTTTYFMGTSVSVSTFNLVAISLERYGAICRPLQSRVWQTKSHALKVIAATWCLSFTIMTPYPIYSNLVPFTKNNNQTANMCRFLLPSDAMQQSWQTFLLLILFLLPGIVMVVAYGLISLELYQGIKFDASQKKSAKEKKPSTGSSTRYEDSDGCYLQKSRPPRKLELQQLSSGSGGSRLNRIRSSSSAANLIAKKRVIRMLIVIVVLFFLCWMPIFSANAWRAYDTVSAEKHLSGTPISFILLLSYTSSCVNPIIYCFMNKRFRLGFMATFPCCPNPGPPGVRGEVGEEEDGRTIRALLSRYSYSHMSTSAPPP
In words: Binding affinity by competitive inhibition of the radioligand [3H]pCCK-8 at Cholecystokinin type A receptor from rat pancreas. Put shortly: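 Rat pancreas homogenized in Pipes HCl pH 6.5 with 30 mM MgCl2, centrifuged twice at 50000g, 4 °C. Membranes (0.2 mg protein/tube) incubated with 0.5 nM [3H]pCCK-8 plus bacitracin and soybean trypsin inhibitor (0.2 mg/mL each) for 120 min at 25 °C. […]. Seven concentrations in triplicate, at least three experiments.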

As to `O=C(N[C@H]1CCCN2C(=O)N(Cc3ccccc3)C(=O)C[C@H]12)c1cc2ccccc2[nH]1`, the figures for the concentration for half-maximal inhibition (IC50) in experiment [1] and in experiment [2] were > 10 µM and > 1 µM, respectively.

For `O=C(Cc1c[nH]c2ccccc12)N[C@H]1CCCN2C(=O)N(Cc3ccccc3)C(=O)C[C@@H]12` [N-((4aS,5S)-2-Benzyl-1,3-dioxo-octahydro-pyrido[1,2-c]pyrimidin-5-yl)-2-(1H-indol-3-yl)-acetamide; compound with 1H-indole-3-carboxylic acid ((4aR,5R)-2-benzyl-1,3-dioxo-octahydro-pyrido[1,2-c]pyrimidin-5-yl)-amide], the results for the IC50 in experiment [1] and in experiment [2] were > 10 µM and > 1 µM, respectively.
